Where a SMILES comes first, the peptide text is derived from it. Bridges are numbered along the chain shown (N, C = ends).
Key:
[1] = molecular target: T1, Adenylate cyclase (Rattus norvegicus) (UniProt D4A3N4+P26770+Q04400+P26769+Q03343+P40146+Q8CFM9+P21932); assay: Adenylate cyclase activity measured as percentage stimulation at (1 uM); type: protein assay
In short: (§1)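 Rat liver plasma membranes (35 µg protein) incubated in 0.1 mL of 25 mM Tris (pH 7.5) with 0.4% BSA, 1 mM [α-32P]ATP, 5 mM MgCl2, GTP, 1 mM EDTA, 1 mM cAMP with [3H]cAMP tracer, and a phosphocreatine/creatine phosphokinase ATP-regenerating system. Labeled cAMP was isolated on Dowex cation-exchange and alumina columns.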

Adenylate cyclase [2] = assay: Adenylate cyclase activity measured as 50% inhibitory concentration; type: protein assay
Glucagon receptor = Glucagon receptor (Rattus norvegicus, UniProt P30082); assay: Glucagon receptor binding measured as 50% inhibitory concentration
Glucagon receptor, sequence (P30082 whole entry): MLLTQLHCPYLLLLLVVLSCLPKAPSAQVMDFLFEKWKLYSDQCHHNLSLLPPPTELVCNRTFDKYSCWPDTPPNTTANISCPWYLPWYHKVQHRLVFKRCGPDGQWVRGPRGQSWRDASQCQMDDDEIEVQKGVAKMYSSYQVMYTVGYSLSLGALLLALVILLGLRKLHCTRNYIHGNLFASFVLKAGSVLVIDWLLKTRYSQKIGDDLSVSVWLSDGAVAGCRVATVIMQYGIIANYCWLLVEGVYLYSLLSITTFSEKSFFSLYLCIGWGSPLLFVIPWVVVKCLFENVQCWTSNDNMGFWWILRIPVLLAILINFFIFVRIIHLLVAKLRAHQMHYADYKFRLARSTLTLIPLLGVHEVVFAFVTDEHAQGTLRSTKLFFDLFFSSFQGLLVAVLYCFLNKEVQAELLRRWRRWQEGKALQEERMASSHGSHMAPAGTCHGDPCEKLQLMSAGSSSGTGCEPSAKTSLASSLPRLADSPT
In short: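 Membranes (50 µg protein) were taken from the livers of male Sprague Dawley rats (200-250 g), purified on a sucrose gradient. […] Nonspecific binding was defined with excess unlabeled peptide and subtracted. Run in triplicate, repeated twice.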

Adenylate cyclase [3] = assay: Adenylate cyclase activity measured as PA2; type: protein assay
[4] = molecular target: T1, Adenylate cyclase (Rattus norvegicus); assay: Adenylate cyclase activity measured as percentage stimulation at (20uM); type: protein assay; in short: as §1
[5] = molecular target: T1, Adenylate cyclase (Rattus norvegicus); assay: Adenylate cyclase activity measured as percentage stimulation; type: protein assay; design: concentration or dose not given beside the values
[6] = molecular target: T1, Adenylate cyclase (Rattus norvegicus); assay: Adenylate cyclase activity measured as percentage stimulation at 20 uM; type: protein assay; in short: as §1

Row | Compound | Activity [1] | EC50 (Adenylate cyclase [2]) | IC50 (Glucagon receptor) | pA2 (Adenylate cyclase [3]) | Activity [4] | Activity [5] | Activity [6]
1 | CSCC[C@H](NC(=O)[C@H](CC(C)C)NC(=O)[C@H](Cc1c[nH]c2ccccc12)NC(=O)[C@H](CCC(N)=O)NC(=O)[C@@H](NC(=O)[C@H](Cc1ccccc1)NC(=O)[C@H](CC(=O)O)NC(=O)[C@H](CCC(N)=O)NC(=O)[C@H](C)NC(=O)[C@H](CCCN=C(N)N)NC(=O)[C@H](CCCN=C(N)N)NC(=O)[C@H](CO)NC(=O)[C@H](CC(=O)O)NC(=O)[C@H](CC(C)C)NC(=O)[C@H](Cc1ccc(O)cc1)NC(=O)[C@@H]1CSSC[C@H](NC(=O)[C@H](Cc2ccccc2)NC(=O)[C@@H](NC(=O)CNC(=O)[C@H](CCC(N)=O)NC(=O)[C@H](CO)NC(=O)[C@@H](N)Cc2c[nH]cn2)[C@@H](C)O)C(=O)N[C@@H](CO)C(=O)N[C@@H](CC(=O)O)C(=O)N[C@@H](Cc2ccc(O)cc2)C(=O)N[C@@H](CO)C(=O)N1)C(C)C)C(=O)N[C@@H](CC(N)=O)C(=O)N[C@H](C(=O)O)[C@@H](C)O (H-HSQGTFCSDYSCYLDSRRAQDFVQWLMNT-OH; disulfide 7-12) |  | 5900 nM | 558 nM |  | 53% |  | 
2 | CSCC[C@H](NC(=O)[C@H](CC(C)C)NC(=O)[C@H](Cc1c[nH]c2ccccc12)NC(=O)[C@H](CCC(N)=O)NC(=O)[C@@H](NC(=O)[C@H](Cc1ccccc1)NC(=O)[C@H](CC(=O)O)NC(=O)[C@H](CCC(N)=O)NC(=O)[C@H](C)NC(=O)[C@H](CCCN=C(N)N)NC(=O)[C@H](CCCN=C(N)N)NC(=O)[C@H](CO)NC(=O)[C@H](CC(=O)O)NC(=O)[C@H](CC(C)C)NC(=O)[C@H](Cc1ccc(O)cc1)NC(=O)[C@H](CCCCN)NC(=O)[C@H](CO)NC(=O)[C@H](Cc1ccc(O)cc1)NC(=O)[C@@H]1CCC(=O)NCCCC[C@H](NC(=O)CNC(=O)[C@H](CCC(N)=O)NC(=O)[C@H](CO)NC(=O)[C@@H](N)Cc2c[nH]cn2)C(=O)N[C@@H](Cc2ccccc2)C(=O)N[C@@H]([C@@H](C)O)C(=O)N[C@@H](CO)C(=O)N1)C(C)C)C(=O)N[C@@H](CC(N)=O)C(=O)N[C@H](C(=O)O)[C@@H](C)O (H-HSQGKFTSEYSKYLDSRRAQDFVQWLMNT-OH; lactam 5-9) |  | 390 nM | 0.2 nM | 8.26 |  | 12% | 
3 | CSCC[C@H](NC(=O)[C@H](CC(C)C)NC(=O)[C@H](Cc1c[nH]c2ccccc12)NC(=O)[C@H](CCC(N)=O)NC(=O)[C@@H](NC(=O)[C@H](Cc1ccccc1)NC(=O)[C@H](CC(=O)O)NC(=O)[C@H](CCC(N)=O)NC(=O)[C@@H]1CSSC[C@H](NC(=O)[C@H](Cc2ccc(O)cc2)NC(=O)[C@H](CCCCN)NC(=O)[C@H](CO)NC(=O)[C@H](Cc2ccc(O)cc2)NC(=O)[C@H](CC(=O)O)NC(=O)[C@H](CO)NC(=O)[C@@H](NC(=O)[C@H](Cc2ccccc2)NC(=O)[C@@H](NC(=O)CNC(=O)[C@H](CCC(N)=O)NC(=O)[C@H](CO)NC(=O)[C@@H](N)Cc2c[nH]cn2)[C@@H](C)O)[C@@H](C)O)C(=O)N[C@@H](CC(=O)O)C(=O)N[C@@H](CO)C(=O)N[C@@H](CCCN=C(N)N)C(=O)N[C@@H](CCCN=C(N)N)C(=O)N1)C(C)C)C(=O)N[C@@H](CC(N)=O)C(=O)N[C@H](C(=O)O)[C@@H](C)O (H-HSQGTFTSDYSKYCDSRRCQDFVQWLMNT-OH; disulfide 14-19) |  | 7500 nM | 562 nM |  |  |  | 30%
4 | CSCC[C@H](NC(=O)[C@H](CC(C)C)NC(=O)[C@H](Cc1c[nH]c2ccccc12)NC(=O)[C@H](CCC(N)=O)NC(=O)[C@@H](NC(=O)[C@H](Cc1ccccc1)NC(=O)[C@@H]1CCC(=O)NCCCC[C@H](NC(=O)[C@H](CO)NC(=O)[C@H](CC(=O)O)NC(=O)[C@H](CC(C)C)NC(=O)[C@H](Cc2ccc(O)cc2)NC(=O)[C@H](CCCCN)NC(=O)[C@H](CO)NC(=O)[C@H](Cc2ccc(O)cc2)NC(=O)[C@H](CC(=O)O)NC(=O)[C@H](CO)NC(=O)[C@@H](NC(=O)[C@H](Cc2ccccc2)NC(=O)[C@@H](NC(=O)CNC(=O)[C@H](CCC(N)=O)NC(=O)[C@H](CO)NC(=O)[C@@H](N)Cc2c[nH]cn2)[C@@H](C)O)[C@@H](C)O)C(=O)N[C@@H](CCCN=C(N)N)C(=O)N[C@@H](C)C(=O)N[C@@H](CCC(N)=O)C(=O)N1)C(C)C)C(=O)N[C@@H](CC(N)=O)C(=O)N[C@H](C(=O)O)[C@@H](C)O |  | 0.27 nM | 0.24 nM |  |  | 98% | 
5 | CSCC[C@H](NC(=O)[C@H](CC(C)C)NC(=O)[C@H](Cc1c[nH]c2ccccc12)NC(=O)[C@H](CCC(N)=O)NC(=O)[C@@H](NC(=O)[C@H](Cc1ccccc1)NC(=O)[C@H](CC(=O)O)NC(=O)[C@H](CCC(N)=O)NC(=O)[C@H](C)NC(=O)[C@H](CCCN=C(N)N)NC(=O)[C@H](CCCN=C(N)N)NC(=O)[C@H](CO)NC(=O)[C@H](CC(=O)O)NC(=O)[C@H](CC(C)C)NC(=O)[C@H](Cc1ccc(O)cc1)NC(=O)[C@H](CS)NC(=O)[C@H](CO)NC(=O)[C@H](Cc1ccc(O)cc1)NC(=O)[C@H](CC(=O)O)NC(=O)[C@H](CO)NC(=O)[C@H](CS)NC(=O)[C@H](Cc1ccccc1)NC(=O)[C@@H](NC(=O)CNC(=O)[C@H](CCC(N)=O)NC(=O)[C@H](CO)NC(=O)[C@@H](N)Cc1c[nH]cn1)[C@@H](C)O)C(C)C)C(=O)N[C@@H](CC(N)=O)C(=O)N[C@H](C(=O)O)[C@@H](C)O (H-HSQGTFCSDYSCYLDSRRAQDFVQWLMNT-OH) |  | 59 nM |  |  | 100% |  | 

Now from value to molecule:

Row | Activity [1] | EC50 (Adenylate cyclase [2]) | IC50 (Glucagon receptor) | pA2 (Adenylate cyclase [3]) | Activity [4] | Activity [5] | Activity [6] | Compound
6 | 100% | 236 nM | 13.7 nM |  |  |  |  | CSCC[C@H](NC(=O)[C@H](CC(C)C)NC(=O)[C@H](Cc1c[nH]c2ccccc12)NC(=O)[C@H](CCC(N)=O)NC(=O)[C@@H](NC(=O)[C@H](Cc1ccccc1)NC(=O)[C@H](CC(=O)O)NC(=O)[C@H](CCC(N)=O)NC(=O)[C@H](CS)NC(=O)[C@H](CCCN=C(N)N)NC(=O)[C@H](CCCN=C(N)N)NC(=O)[C@H](CO)NC(=O)[C@H](CC(=O)O)NC(=O)[C@H](CS)NC(=O)[C@H](Cc1ccc(O)cc1)NC(=O)[C@H](CCCCN)NC(=O)[C@H](CO)NC(=O)[C@H](Cc1ccc(O)cc1)NC(=O)[C@H](CC(=O)O)NC(=O)[C@H](CO)NC(=O)[C@@H](NC(=O)[C@H](Cc1ccccc1)NC(=O)[C@@H](NC(=O)CNC(=O)[C@H](CCC(N)=O)NC(=O)[C@H](CO)NC(=O)[C@@H](N)Cc1c[nH]cn1)[C@@H](C)O)[C@@H](C)O)C(C)C)C(=O)N[C@@H](CC(N)=O)C(=O)N[C@H](C(=O)O)[C@@H](C)O (H-HSQGTFTSDYSKYCDSRRCQDFVQWLMNT-OH)
7 |  |  | 6 nM | 8.28 |  |  |  | CSCC[C@H](NC(=O)[C@H](CC(C)C)NC(=O)[C@H](Cc1c[nH]c2ccccc12)NC(=O)[C@H](CCC(N)=O)NC(=O)[C@@H](NC(=O)[C@H](Cc1ccccc1)NC(=O)[C@H](CC(=O)O)NC(=O)[C@H](CCC(N)=O)NC(=O)[C@H](C)NC(=O)[C@H](CCCN=C(N)N)NC(=O)[C@H](CCCN=C(N)N)NC(=O)[C@H](CO)NC(=O)[C@H](CC(=O)O)NC(=O)[C@H](CC(C)C)NC(=O)[C@H](Cc1ccc(O)cc1)NC(=O)[C@H](CCCCN)NC(=O)[C@H](CO)NC(=O)[C@H](Cc1ccc(O)cc1)NC(=O)[C@H](CC(=O)O)NC(=O)[C@H](CO)NC(=O)[C@@H]1CCC(=O)NCCCC[C@H](NC(=O)[C@H](CO)NC(=O)[C@@H](N)Cc2c[nH]cn2)C(=O)NCC(=O)N[C@@H]([C@@H](C)O)C(=O)N[C@@H](Cc2ccccc2)C(=O)N1)C(C)C)C(=O)N[C@@H](CC(N)=O)C(=O)N[C@H](C(=O)O)[C@@H](C)O (H-HSKGTFESDYSKYLDSRRAQDFVQWLMNT-OH; lactam 3-7)

Reference: ChEMBL document CHEMBL1134594 (J Med Chem, 2001)
